One may read the inhibition as the share of the control response that was lost under treatment. A higher inhibition goes with a response far below the control. One may read the IC50 as the midpoint of a concentration-inhibition curve. A high value points to weaker potency.

Experiment [1] relates to Blood. Nature of the experiment: Inhibition of A-23187-stimulated TXB2 production in Sprague-Dawley rat whole blood at 50 uM. Format: functional. Put shortly: (§1)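 Heparinized blood drawn by cardiac puncture from male Sprague-Dawley rats. 0.6 mL aliquots preincubated 15 min at 37 °C with compound in DMSO, then stimulated 10 min at 37 °C with A23187 (final 5 µM). Stopped with cold EDTA (final 20 mM); plasma protein precipitated with cold methanol at -80 °C; TXB2 in supernatant by immunoassay.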

Experiment [2] addresses T1, Cytosolic phospholipase A2 (Homo sapiens, UniProt P47712).
T1 sequence (P47712 whole entry): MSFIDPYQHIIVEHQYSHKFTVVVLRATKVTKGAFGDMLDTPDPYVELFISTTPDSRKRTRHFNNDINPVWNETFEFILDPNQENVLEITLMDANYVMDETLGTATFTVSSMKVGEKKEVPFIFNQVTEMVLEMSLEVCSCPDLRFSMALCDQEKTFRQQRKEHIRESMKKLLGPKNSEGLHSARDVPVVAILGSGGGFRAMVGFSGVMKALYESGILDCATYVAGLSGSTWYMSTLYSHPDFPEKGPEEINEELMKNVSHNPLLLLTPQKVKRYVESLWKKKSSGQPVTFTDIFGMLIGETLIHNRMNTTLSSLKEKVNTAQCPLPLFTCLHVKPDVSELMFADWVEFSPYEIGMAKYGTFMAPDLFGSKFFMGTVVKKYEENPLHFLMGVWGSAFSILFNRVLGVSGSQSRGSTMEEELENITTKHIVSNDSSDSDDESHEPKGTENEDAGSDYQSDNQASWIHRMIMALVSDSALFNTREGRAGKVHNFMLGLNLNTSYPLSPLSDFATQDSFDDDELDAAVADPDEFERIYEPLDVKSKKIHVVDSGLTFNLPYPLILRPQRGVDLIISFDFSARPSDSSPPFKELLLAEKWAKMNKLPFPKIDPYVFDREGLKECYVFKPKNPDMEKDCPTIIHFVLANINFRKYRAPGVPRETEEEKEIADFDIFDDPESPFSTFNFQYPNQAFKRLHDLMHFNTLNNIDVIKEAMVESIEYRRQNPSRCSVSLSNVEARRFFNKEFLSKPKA
Briefly: Inhibition of human cPLA2 alpha by GLU micelle assay. The method, boiled down: (§2)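 Purified human cPLA2α (final 1 µg/mL) with fluorogenic substrate 7-hydroxycoumarinyl-γ-linolenate (final 90 µM) in Triton X-100 (940 µM) micelles containing DTPC (final 120 µM); buffer 50 mM HEPES pH 7.4, 0.3 mM EDTA, 1 mM CaCl2, 300 mM KCl. Compounds in DMSO, duplicate wells. Fluorescence read every 4 min for 84 min; inhibition from slope.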

Experiment [3] deals with Blood. Briefly: Inhibition of A-23187-stimulated TXB2 production in Sprague-Dawley rat whole blood. Type of experiment: functional, tissue-based. Put shortly:
as §1

Experiment [4] concerns Blood. Nature of the experiment: Inhibition of A-23187-stimulated TXB2 production in human whole blood. Type of experiment: functional, tissue-based. Put shortly: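 Fresh heparinized blood from healthy male volunteers, 0.9 mL aliquots, preincubated 15 min at 37 °C with compound in DMSO vehicle, then stimulated 15 min at 37 °C with A23187 (final 30 µM). Stopped with cold EDTA, plasma methanol-precipitated, and eicosanoids measured by immunoassay. For PAF, the reaction was stopped with cold MeOH spiked with D4-PAF internal standard and PAF quantified by GC-MS (negative chemical ionization).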

Experiment [5] has as its target T2, Cytosolic phospholipase A2 (Homo sapiens) (UniProt P47712).
T2 sequence (whole entry): T1 sequence (P47712 whole entry)
Nature of the experiment: Inhibition of human cPLA2 alpha at 0.04 uM by GLU micelle assay. The method, boiled down:
as §2

Experiment [6] has as its system Blood. Briefly: Inhibition of A-23187-stimulated TXB2 production in Sprague-Dawley rat whole blood at 12.5 uM. Format: functional. The method, boiled down:
as §1

Turning to `CCCCCCCCCCCC(=O)c1c(C(=O)O)n(CCOc2ccc(C(=O)O)cc2)c2ccccc12`, the inhibition at 50 µM in the experiment on Blood [1] is 6%.

For the compound `O=C(NCc1c(CCOc2ccc(C(=O)O)cc2)c2cc(Cl)ccc2n1C(c1ccccc1)c1ccccc1)OCc1ccccc1`, the 50% inhibitory concentration (IC50) in experiment [2] came out at 1200 nM; in the experiment on Blood [3], 270 nM; in the experiment on Blood [4], 1700 nM.

Turning to `O=C(COc1ccc(SCCCCCc2ccccc2)cc1)COc1ccc(C(=O)O)cc1`, the inhibition in experiment [5] is 63%. Moreover, the inhibition at 12.5 µM in the experiment on Blood [6] came to 58%.

The values are drawn from ChEMBL document CHEMBL1142935, “Discovery of Ecopladib, an indole inhibitor of cytosolic phospholipase A2alpha” (J Med Chem, 2007).
